pKi: −log10 of the molar value. The source made the active and inactive calls. The rule behind the calls is not given here.
How the values were obtained:
[1] = Competitive inhibition of CcrA using cezafolin as substrate incubated for 30 mins prior to substrate addition by Lineweaver-burk plot analysis
Procedure, shortened: (§1)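 Purified CcrA (Bacteroides fragilis) or L1 (S. maltophilia), over-expressed. Cefazolin substrate at several concentrations, inhibitor concentration varied from 0. Enzyme and inhibitor preincubated 30 min. Run in 50 mM Tris pH 7.0 at 25 °C with UV–Vis spectrophotometric read-out. Inhibition mode from Lineweaver–Burk plots; Ki determined.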

[2] = Competitive inhibition of L1 using cezafolin as substrate incubated for 30 mins prior to substrate addition by Lineweaver-burk plot analysis; procedure, shortened: as §1
[3] = test system: Escherichia coli BL21(DE3); assay: Inhibition of CcrA in Escherichia coli BL21(DE3) assessed as reduction in cefazolin MIC for after 24 hrs by macrobroth dilution assay; design: scale not given: the % may be the effect or the level left
Procedure, shortened: (§2)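 Macrobroth twofold antibiotic dilutions in Mueller–Hinton medium, tubes with or without inhibitor. Strains were E. coli BL21(DE3) carrying pMSZ02-CcrA, pET-26b-ImiS or pET26b-L1, and K. pneumoniae ATCC 700603. Incubated 37 °C for 24 h; MIC read. Duplicate.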

[4] = test system: Escherichia coli BL21(DE3); assay: Inhibition of Imis in Escherichia coli BL21(DE3) assessed as reduction in cefazolin MIC after 24 hrs by macrobroth dilution assay; design: scale not given: the % may be the effect or the level left; settings: in the assay text read “imipenem” for “cefazolin”; procedure, shortened: as §2
[5] = test system: Escherichia coli BL21(DE3); assay: Inhibition of L1 in Escherichia coli BL21(DE3) assessed as reduction in cefazolin MIC after 24 hrs by macrobroth dilution assay; procedure, shortened: as §2
Klebsiella pneumoniae = assay: Inhibition of metallo-beta-lactamase in Klebsiella pneumoniae ATCC 700603 assessed as reduction in cefazolin MIC after 24 hrs by macrobroth dilution assay; procedure, shortened: as §2
Staphylococcus aureus [6] = assay: Inhibition of metallo-beta-lactamase in methicillin-resistant Staphylococcus aureus isolate 1 assessed as reduction in cefazolin MIC after 24 hrs by macrobroth dilution assay
Procedure, shortened: (§3)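 Macrobroth twofold dilution in Mueller–Hinton (MH) medium. Each tube held inhibitor stock plus antibiotic from a 1280 µg/ml stock, serially twofold diluted. Final inoculum was 5 × 10⁵ CFU/ml. MIC was read after 24 h at 37 °C, with inhibitor present or absent, in duplicate.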

Staphylococcus aureus [7] = assay: Inhibition of metallo-beta-lactamase in methicillin-resistant Staphylococcus aureus isolate 1 assessed as reduction in vancomycin MIC after 24 hrs by macrobroth dilution assay; procedure, shortened: as §3
Staphylococcus aureus [8] = assay: Inhibition of metallo-beta-lactamase in methicillin-resistant Staphylococcus aureus isolate 2 assessed as reduction in cefazolin MIC after 24 hrs by macrobroth dilution assay; procedure, shortened: as §3
Staphylococcus aureus [9] = assay: Inhibition of metallo-beta-lactamase in methicillin-resistant Staphylococcus aureus isolate 2 assessed as reduction in vancomycin MIC after 24 hrs by macrobroth dilution assay; procedure, shortened: as §3
[10] = Competitive inhibition of ImiS using imipenem as substrate incubated for 30 mins prior to substrate addition by Lineweaver-burk plot analysis
[11] = Inhibition of ImiS using imipenem as substrate up to 50 uM incubated for 30 mins prior to substrate addition
[12] = Inhibition of CcrA using cezafolin as substrate up to 50 uM incubated for 30 mins prior to substrate addition
[13] = Inhibition of L1 using cezafolin as substrate up to 50 uM incubated for 30 mins prior to substrate addition
[14] = Noncompetitive inhibition of CcrA using cezafolin as substrate incubated for 30 mins prior to substrate addition by Lineweaver-burk plot analysis; procedure, shortened: as §1
[15] = Noncompetitive inhibition of ImiS using imipenem as substrate incubated for 30 mins prior to substrate addition by Lineweaver-burk plot analysis

Structure (SMILES) | pKi [1] | pKi [2] | Activity [3] | Activity [4] | Activity [5] | Activity (Klebsiella pneumoniae) | Activity (Staphylococcus aureus [6]) | Activity (Staphylococcus aureus [7]) | Activity (Staphylococcus aureus [8]) | Activity (Staphylococcus aureus [9]) | pKi [10] | inhibition [11] | inhibition [12] | inhibition [13] | pKi [14] | pKi [15]
O=C(O)C1CSC(C(=O)O)N1 (configuration not stated) [TIDIACIC] | 6.19 | 5.74 | Active | Active | Active | Active | inactive | inactive | inactive | inactive | 5.15 |  |  |  |  | 
O=C(O)C1COC(C(=O)O)N1 (configuration not stated) | 5.96 | 5.72 | Active | inactive | Active | Active | inactive | inactive | inactive | inactive |  | inactive |  |  |  | 
O=C(O)C1CCC(C(=O)O)N1 (configuration not stated) | 6.14 | 6.16 | Active | inactive | Active | Active | inactive | inactive | inactive | inactive |  | inactive |  |  |  | 
Sc1nnc(-c2ccncc2)[nH]1 |  |  | inactive | inactive | inactive | inactive | inactive | inactive | inactive | inactive |  | inactive | inactive | inactive |  | 
Sc1nnc(-c2ccccn2)s1 |  |  | 50% | 50% | inactive | inactive | inactive | inactive | inactive | inactive |  |  |  | inactive | 5.27 | 5.46
S=c1[nH]nc(-c2ccncc2)s1 |  |  | 50% | 50% | inactive | inactive | inactive | inactive | inactive | inactive |  |  |  | inactive | 5.23 | 5.17
Sc1nnc(-c2ccccn2)[nH]1 |  |  | inactive | inactive | inactive | inactive | inactive | inactive | inactive | inactive |  | inactive | inactive | inactive |  | 
